# In ChEMBL document CHEMBL1148169, “Bioactive and other sesquiterpenoids from Porella cordeana” (1993):
# Key:
# Saccharomyces cerevisiae [1] = test: DNA damaging activity against RS167N rad6 DNA repair gene deficient Saccharomyces cerevisiae mutant assessed as drug level required to produce 12 mm zone of inhibition after 48 hrs; format: functional
# Outline: (§1)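 Agar well-diffusion test on Saccharomyces cerevisiae strains differing in DNA-repair genes. Sample is placed in a 100 μl well and the plate is incubated 48 h at 37°. The value is the concentration in μg/ml that gives a 12 mm diameter inhibition zone around the well.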
# Saccharomyces cerevisiae [2] = test: DNA damaging activity against RS322YK rad52 DNA repair gene deficient Saccharomyces cerevisiae mutant assessed as drug level required to produce 12 mm zone of inhibition after 48 hrs; format: functional; outline: as §1
# Saccharomyces cerevisiae [3] = test: DNA damaging activity against DNA repair gene deficient Saccharomyces cerevisiae mutant assessed as drug level required to produce 12 mm zone of inhibition after 48 hrs
Structure (SMILES),IC12 (Saccharomyces cerevisiae [1]),IC12 (Saccharomyces cerevisiae [2]),IC12 (Saccharomyces cerevisiae [3])
CC1(C)CCC[C@]2(C)C3=C(COC3=O)C(=O)C[C@@H]12,> 1000 µg/mL,> 1000 µg/mL,> 1000 µg/mL
CC1(C)CCC[C@@]2(C)C1=CC(=O)C1=C2C(=O)OC1,> 1000 µg/mL,> 1000 µg/mL,> 1000 µg/mL
C[C@@H]1CCCC2=CC(=O)[C@@H]3[C@@H](C3(C)C)[C@]21C [ARISTOLONE],> 1000 µg/mL,390 µg/mL,> 1000 µg/mL
CC1(C)CCC[C@]2(C)[C@H]3C(=O)OCC3=CC[C@@H]12 [DRIMENIN],> 1000 µg/mL,200 µg/mL,> 1000 µg/mL
C[C@@H]1[C@@H]2C[C@@]3(C)C(=O)c4ccoc4C[C@@]13C(=O)O2 [NORPINGUISANOLIDE],> 1000 µg/mL,> 1000 µg/mL,> 1000 µg/mL
